Ecoli rRNA inh – inhibitors of bacterial rRNA selective over humanized ribosomes. E. coli WT GFP vs humanized-ribosome RFP mutants, fluorescence, 24 h; stronger effect = lower value; DMSO median 0, no signal -100. GFP signal change (wild-type ribosome), % (no concentration beside the values). 350,000 compounds, 1.6% hits;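 active = significant combined selectivity score with lowered wild-type GFP, culture density cut under 30%, mutant RFP and density less affected; inactive = any of these conditions unmet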
SR-BI HDL uptake – mouse SR-BI HDL lipid transfer inhibition | inhibition, % at 12.5 µM | AID 488896 | ldlA[mSR-BI] CHO cells, DiI-HDL uptake fluorescence, 3 h | 320,000 compounds, 0.96% hits | Q61009;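 active = mean replicate inhibition of at least 70% and a set share of replicates each scoring 70 or more; inconclusive = meets just one of the two criteria; inactive = fails both criteria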;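 note: 0% = median of neutral control wells and 100% = median of positive control wells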
Target sequence (Q61009 whole entry, looked up): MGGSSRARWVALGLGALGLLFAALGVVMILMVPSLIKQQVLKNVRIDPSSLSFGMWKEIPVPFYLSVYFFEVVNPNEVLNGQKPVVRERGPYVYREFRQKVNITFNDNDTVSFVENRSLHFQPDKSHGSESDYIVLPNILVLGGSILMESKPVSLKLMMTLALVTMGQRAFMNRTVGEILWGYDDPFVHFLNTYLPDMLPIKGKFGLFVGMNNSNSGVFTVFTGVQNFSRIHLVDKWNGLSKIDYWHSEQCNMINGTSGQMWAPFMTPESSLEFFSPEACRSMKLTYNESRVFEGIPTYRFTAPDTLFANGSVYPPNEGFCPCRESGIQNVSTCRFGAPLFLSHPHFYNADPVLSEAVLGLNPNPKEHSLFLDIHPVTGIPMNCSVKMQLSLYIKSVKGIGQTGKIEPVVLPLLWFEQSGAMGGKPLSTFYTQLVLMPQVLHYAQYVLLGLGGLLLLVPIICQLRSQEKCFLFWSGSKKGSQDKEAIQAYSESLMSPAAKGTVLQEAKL
PvdQ inh – P. aeruginosa PvdQ acylase inhibition; purified PvdQ acylase, fluorescence plate reader; inhibition, % at 10 µM; 340,000 compounds, 0.063% hits; AID 488965; in the data active = inhibition above about 30%, passing the limit was not always enough; inconclusive = no clear call, values can overlap the other calls;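 note: 0% = vehicle neutral wells and 100% = reference inhibitor wells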
Xi reactivation – activators of X-chromosome reactivation in mouse fibroblasts; activation, % at 7.58 µM; 360,000 compounds, 0.055% hits; AID 743238; XiGFP mouse fibroblasts, % GFP-positive cells imaging, 3 d; cells co-treated with 5-aza-dC sensitizer; scaled so ellipticine positive control = 100%;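 active = mean normalized replicate activation at least 10% and every replicate at or above 10%; inconclusive = only one of the two criteria met; inactive = mean below 10% and not all replicates reach 10%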;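 note: 0% = median of on-plate neutral control wells and 100% = ellipticine 6 µM median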
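assay system = SV40-immortalized XiGFP fibroblast cells, line 68-5-11 | buffer or medium = DMEM plus 5-aza-dC sensitizer | doses = single-point pinned compound dosing | times = 3-day compound exposure, then 15 min fixation at room temperature | benchmarks = positive control ellipticine, 6 µM final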
dFosB activator – mouse delta FosB homodimer activation | 340,000 compounds, 0.99% hits | activation, % at 25 µM | purified delta FosB, TAMRA-CDK5 oligo fluorescence polarization; percent of positive-control signal above neutral wells | AID 493131;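 active = mean activation above about 17%, with every replicate also reaching it, limit read from the data, passing the limit was not always enough; inconclusive = only one of the two conditions met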
SR-BI uptake up – activators of SR-BI mediated HDL lipid uptake | activation, % at 12.5 µM | 320,000 compounds, 0.096% hits | CHO ldlA[mSR-BI] cells, DiI-HDL uptake fluorescence, 3 h; 100 = double the neutral-control signal;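 active = mean replicate activation of at least 60% and every replicate at or above 60%; inconclusive = mean or all-replicate condition met, but not both; inactive = mean below 60% and not all replicates reaching 60%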;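 note: 0% = median plate neutral-control signal and 100% = twice that signal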
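Test system: SR-BI-overexpressing, LDLR-lacking CHO cells; Also added: labelled HDL, 10 µg/mL; Measured by: bottom-read cell fluorescence after medium removal, ex 550/em 595 nm; Timing: 3 h uptake period with compound, 37 °C; Buffer or medium: F12, 0.5% BSA, 25 mM HEPES; Doses: single compound concentration, delivered by pin transfer.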
AID977621 – growth inhibition of wild-type GFP E. coli, dose response, H69 mutant RFP, cherry-pick. shares compounds with Ecoli rRNA inh. E. coli wild-type GFP strain growth, fluorescence, 24 h. activity change, negative = inhibition at 50 µM. 1,900 tested, under 10 active;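 active = Wild-type ribosome reporter drop at least double the humanized mutant ribosome reporter drop, growth loss under a set limit; inconclusive = no clear call, values can overlap the other calls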;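 note: wild-type GFP and H69 mutant RFP strains grown together 50/50 in each well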
AID977628 – E. coli growth inhibition, wild-type GFP versus h24 humanized RFP strain, dose response, h24 mutant RFP vs wild-type GFP, cherry-pick | shares compounds with Ecoli rRNA inh | E. coli WT GFP strain growth, fluorescence, 24 h | activity change, negative = inhibition at 50 µM | 1,900 tested, under 10 active | AID 977628;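 active = compound lowering the normal-ribosome reporter at least twice as much as the humanized-ribosome reporter, growth loss under a set limit; inconclusive = no clear call, values can overlap the other calls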;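 note: wild-type GFP and h24 humanized RFP strains co-cultured 1 to 1 per well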
* hit, by the source's call; ? = inconclusive; nt = no result given; ! = not confirmed by another sample; [ ] = dose if it differs, or a comment. An excerpt weighted towards active compounds, which were near 2.6% of everything screened.

SMILES | Ecoli rRNA inh | SR-BI HDL uptake | PvdQ inh | Xi reactivation | dFosB activator | SR-BI uptake up | AID977621 | AID977628
COc1ccc(Cl)cc1NC(=O)COC(=O)CNC(=O)c1ccc([N+](=O)[O-])c(C)c1 | nt | nt | -10 | 0 | 0 | nt | nt | nt
Cc1cccc(N2CCN(Cc3nc(-c4ccc(F)cc4F)oc3C)CC2)n1 | -34* | 26 | 9 | 0 | -4 | -26 | -12 | -19
CC(C)N=c1scc(-c2cccs2)n1/N=C/c1ccc(O)c(O)c1O | nt | 53 | -3 | 3 | -11 | -53 | nt | nt
CC(=O)N1CC2(C1)[C@@H](c1ccccc1)[C@@H](CO)N2S(=O)(=O)c1ccccc1 | -1 | nt | nt | 0 | nt | nt | nt | nt
CCNC(=S)N(CCc1c(C)[nH]c2ccc(C)cc12)Cc1cccnc1 | -4 | -7 | -6 | 0 | -3 | 7 | nt | nt
CN(Cc1ccc(F)cc1)Cc1nc(CCc2ccccc2)no1 | -19* | -8 | 10 | 0 | 3 | 8 | nt | ?
COc1ccc(N(C)S(=O)(=O)c2cccc(C(=O)NC3CCCCC3C)c2)cc1 (stereo not given) | -27* | 10 | -15 | 0 | -4 | -10 | -6.9 | nt
CC(C)C12NC(=O)NC(=O)N1CCS2 (stereo not given) | 15 | -13 | 4 | 0 | -4 | 13 | nt | nt
Cc1ccc(C2=NN3C(C2)c2ccccc2OC32C(=O)Nc3ccccc32)cc1 (stereo not given) | nt | 11 | -19 | nt | -14 | -11 | nt | nt
COc1ccc(-c2cc(C(=O)N3CCc4ccccc4C3)no2)cc1 | -26* | nt | 2 | 0 | -9 | nt | -5 | nt
Cc1ccc(NS(=O)(=O)c2ccc3c(c2)CCC(=O)N3)cc1C | -23*! | 10 | -10 | 0 | -5 | -10 | -3.4 | ?
COc1ccc(CNC(=O)CSCc2c(F)cccc2Cl)cc1 | -27* | nt | -10 | 0 | -16 | nt | -2.6 | nt
O=C(Cc1ccccc1)N1CC2(C1)[C@H](c1ccccc1)[C@@H](CO)N2C(=O)Cc1ccccc1 | -3 | nt | nt | 0 | nt | nt | nt | nt
O=C(Nc1ccccc1F)N1CCCCN2[C@@H](CO)[C@H](c3ccc(C#Cc4cccnc4)cc3)[C@@H]2C1 | -19* | nt | nt | 0 | nt | nt | -8.5 | ?
O=C(CN1CCN(S(=O)(=O)c2ccc(Cl)cc2)CC1)Nc1ccc2c(c1)CCC2 | -21* | 6 | 9 | 0 | -8 | -6 | -0.47 | ?
COc1cccc(-c2cc(C(=O)N3CCc4ccccc4C3)no2)c1 | nt | 16 | -5 | nt | -13 | -16 | nt | nt
CCCC(=O)Nc1sc2c(c1C(=O)Nc1ccccn1)CCCC2 | -30* | 50 | 6 | 0 | 1 | -50 | -18 | -16
COC(=O)C1=C(C)N(CC(C)C)C(=S)NC1c1cccc(OC)c1 (stereo not given) | -24 | nt | nt | 0 | nt | nt | nt | nt
CCCN1[C@H](CO)[C@H](c2ccc(C3=CCCCC3)cc2)[C@@H]1CNS(C)(=O)=O | -3 | nt | nt | 0 | nt | nt | nt | nt
CC1=CC(C)(C)N(C(=O)CSc2nnc(C)s2)c2ccc(C)cc21 | -17* | 27 | -9 | nt | -4 | -27 | 5.1 | ?
O=C(c1ccccc1)N1CCN(c2ccc([N+](=O)[O-])c(NCC3CCCO3)c2)CC1 (stereo not given) | -32* | 43 | 12 | 0 | -5 | -43 | -6.9 | -4.1
COc1ccc(-c2cc(C(=O)N3CCCCC3)no2)cc1OC | -23* | -8 | -6 | nt | -7 | 8 | -7 | ?
Cc1noc(C)c1NC(=O)Nc1ccc2c(c1)C(=O)N([C@H](C)CO)C[C@H](C)[C@@H](CN(C)C(=O)Nc1ccc3c(c1)OCO3)OCCCC[C@@H](C)O2 | -37* | nt | nt | 0 | nt | nt | -2.5[23.5 µM] | ?
O=C(c1cccc2c1-c1ccccc1C2)N1CCCCC1 | -22* | 3 | -1 | 0 | 2 | -3 | -11 | ?
Cc1cccc(-c2ccc([C@H]3[C@@H](CO)N4CCCCN(S(=O)(=O)c5ccccc5C)C[C@@H]34)cc2)c1 | 2 | nt | nt | 0 | nt | nt | -3.9 | -3
SMILES | Ecoli rRNA inh | SR-BI HDL uptake | PvdQ inh | Xi reactivation | dFosB activator | SR-BI uptake up | AID977621 | AID977628
CSc1nsc(SCc2ccc(F)cc2)n1 | nt | 12 | -11 | nt | 1 | -12 | nt | nt
COc1ccccc1CNC(=O)CCS(=O)(=O)c1cccs1 | nt | 8 | 0 | nt | -10 | -8 | nt | nt
O=C(NCCCn1ccnc1)c1sc2cc([N+](=O)[O-])ccc2c1Cl | -16* | nt | nt | 0 | nt | nt | -17 | -18
CCNC(=O)C(Sc1ccccc1)c1ccccc1 (stereo not given) | nt | 1 | 6 | nt | 1 | -1 | nt | nt
CN1c2ccc(Cl)cc2C(=O)NC1C1CC=CCC1 (stereo not given) | -23* | 5 | 2 | 0 | -10 | -5 | -2.7 | nt
Cc1ccc(C(=O)N/N=C/c2ccc(-c3ccccc3[N+](=O)[O-])o2)cn1 | nt | 4 | -1 | 0 | 2 | -4 | nt | nt
Cc1cccc(NC(=O)CCC(=O)N/N=C/c2cc([N+](=O)[O-])ccc2O)c1 | nt | -16 | 7 | 0 | 3 | 16 | nt | nt
CN(C)S(=O)(=O)c1cccc(C(=O)OCC(=O)c2ccc3c(c2)NC(=O)CO3)c1 | -27* | 15 | -6 | nt | -13 | -15 | -9.3 | -9.2
O=C(Nc1cccc(F)c1)N1C[C@@H]2[C@H](c3ccccc31)[C@H](CO)N2C(=O)Cc1ccccn1 | -18* | nt | nt | 0 | nt | nt | 5.9 | -0.73
CN1CCN(c2ncnc3c2c(-c2ccccc2)cn3-c2ccc(F)cc2)CC1 | -22 | 9 | -17 | 0 | -4 | -9 | nt | nt
C[C@H](CO)N1C[C@H](C)[C@H](CN(C)C)OCCCC[C@H](C)Oc2ccc(NC(=O)Nc3cccc4ccccc34)cc2C1=O | -2 | nt | nt | 0 | nt | nt | 0.89 | ?
Cc1ccc(S(=O)(=O)N2CCOCC2)cc1NC(=O)COc1ccc(-c2nnco2)cc1 | -19* | -1 | 3 | 0 | 0 | 1 | -16 | ?
COc1ccc(-c2csc(NC(=O)C3CSC4(C)CCC(=O)N34)n2)cc1OC (stereo not given) | -1 | 28 | 1 | 0 | -1 | -28 | nt | nt
Nc1ccc(/C=C/C(=O)c2cccs2)cc1 | -13 | -16 | 10 | 0 | -3 | 16 | nt | nt
Cc1ccc([N+](=O)[O-])c(OCCn2cnc3ccccc32)c1 | -20* | -20 | -6 | 0 | 0 | 20 | -2.8 | -6.6
COc1ccc(C(=O)C2CCCN(C(=O)c3ccc(C(C)=O)s3)C2)c(C)c1 (stereo not given) | 3 | 2 | -14 | 0 | -12 | -2 | nt | nt
